Measurements from different studies.
Protocols differ between the studies behind these lines.

| SMILES | tested on | test | test system | setting | quantity | value |
| --- | --- | --- | --- | --- | --- | --- |
| O=[N+]([O-])c1ccc(Oc2cccc3cccnc23)c([N+](=O)[O-])c1 | WI-38 | cell growth or viability, MTT | – | 48 h | CC50 | 243 µM |
| O=C1N=C(N2CCCCN2)S/C1=C\c1ccc(F)cc1OC(=O)N1CCCC1 | – | general toxicity | Sprague-Dawley rat | oral, multiple doses | NOAEL | 2000 mg/kg/day |
| CCC[C@@](N)(CO)CCc1ccc(OCCCCCC(C)C)cc1 | – | – | dog, plasma | intravenous, 0.25 mg/kg | C0 | 36 nM |
| COc1c2ccoc2cc2oc(=O)ccc12 | WI-38 | cell growth or viability, WST-1 | – | 48 h | IC50 | 86.3 µM |
| Cc1cc(NC2CCN(C(=O)OC3CCN(C(=O)/C=C/CN(C)C)C3)CC2)n2ncc(C(C)C)c2n1 (stereo not shown) | – | general toxicity | rat | oral, multiple doses, once daily | MTD | 6 mg/kg |
| C#C[C@]1(CO)O[C@@H](n2cnc3c(N)nc(F)nc32)C[C@@H]1O | – | general toxicity | rat | oral, multiple doses | NOAEL | ≥ 50 mg/kg/day |
| N=c1c2c(-c3ccccc3)c(-c3ccccc3)n(Cc3ccccc3)c2ncn1[C@H]1CC[C@H](O)CC1 | – | – | male cynomolgus monkey, plasma | intravenous, 0.5 mg/kg, single dose | clearance | 0.6 mL/min/kg |
| Cc1cc(C)nc(Nc2ncc(C(=O)NCCc3c(C)[nH]c4ccccc34)cn2)c1 | – | metabolic stability | dog, liver microsomes | 1 µM | half-life | 10 min |
| Cc1nc2ccccc2n(-c2ccc([N+](=O)[O-])cc2[N+](=O)[O-])c1=O | WI-38 | cell growth or viability, MTT | – | 48 h | CC50 | 61.2 µM |
| O=C(Nc1ncc([N+](=O)[O-])s1)c1ccccc1O | RPE | cell growth or viability | – | 48 h | CC50 | ≥ 30 µM |
| O=c1c(O[C@@H]2O[C@H](CO)[C@@H](O)[C@H](O)[C@H]2O)c(-c2ccc(O)cc2)oc2cc(O)cc(O)c12 | WI-38 | cell growth or viability, WST-1 | – | – | IC50 | 113 µM |
| O=C1Nc2c(C(F)(F)F)cccc2[C@@]1(c1ccc(O)cc1)c1ccc(OC(F)(F)F)cc1 | – | general toxicity | Sprague-Dawley rat | intravenous | MTD | 10 to 20 mg/kg |
| O=C(O)c1cn(Cc2ccc(F)cc2)c2ccccc12 | UDP-glucuronosyltransferase 1A10 (UGT1A10, Homo sapiens, UniProt Q9HAW8) | enzyme activity, substrate | – | – | Km | 38 µM |
